In ChEMBL document CHEMBL3259717, “Synthetic calanolides with bactericidal activity against replicating and nonreplicating Mycobacterium tuberculosis” (J Med Chem, 2014) one finds MIC90, CC50 and selectivity ratio data, which are given here for 33 molecules.

Data set [1] deals with Mycobacterium tuberculosis. In words: Antibacterial activity against replicating form of Mycobacterium tuberculosis MC2 6220 assessed as growth inhibition after 7 days by high-throughput screening assay. It is filed as functional. The note with it: MC2 6220, 168 h. Put shortly:
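Attenuated Mtb mc26220 ΔpanCDΔlysA in 7H9 with glycerol, tyloxapol, OADC, casein amino acids, 240 μg/mL L-lysine, 24 μg/mL pantothenate. Mid-log cells diluted to OD580 0.01 in 384-well plates, compound in DMSO, 7 days at 37 °C, 20% O2, 5% CO2. OD580 read; MIC90 = 90% growth inhibition vs DMSO.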

For data set [2], the system named is Mycobacterium tuberculosis. In words: Antibacterial activity against non-replicating form of Mycobacterium tuberculosis MC2 6220 assessed as growth inhibition after 3 days by high-throughput screening assay. It is filed as functional. The conditions noted are these: MC2 6220, 72 h. The method, boiled down:
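Log-phase mc26220 washed in PBS/tyloxapol, resuspended in Sauton's-based NR medium (butyrate, 0.5 mM NaNO2, pH 5.0) at OD580 0.1. Compound exposure 3 days at 37 °C, 1% O2, 5% CO2. Then R medium added (5-fold dilution), 7 days outgrowth at 20% O2. OD580 read; MIC90 = 90% inhibition vs DMSO.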

Data set [3] can be described thus: Cytotoxicity against human HepG2 cells assessed as decrease in ATP signal after 2 days by CellTiter-Glo assay. It is filed as cell-based. The conditions noted are these: read-out: LD50. Put shortly: (§1)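 HepG2 in DMEM with 10% FBS, pyruvate, glutamine, HEPES and nonessential amino acids, seeded 3000 cells/well in 384-well plates. Compound for 2 days at 1% final DMSO. ATP read by CellTiter-Glo luminescence. LD50 = 50% drop in ATP signal vs DMSO. SI = LD50/MIC90 against replicating Mtb.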
On the technique in general: In ATP-based viability assays light output follows the ATP content of the culture.

Data set [4] can be described thus: Selectivity index, ratio of LD50 for human HepG2 cells to MIC90 for replicating form of Mycobacterium tuberculosis mc'2 6220. The class given is toxicity, cell-based. The note with it: read-out: Selectivity Index. The method, boiled down: as §1

Converted amounts (≈) assume the structure as drawn.

As for `CCCc1cc(=O)oc2c1c1c(c3oc([N+](=O)[O-])cc32)C=CC(c2ccccc2)O1` (configuration not stated), the MIC90 in data set [1] amounted to 20 µg/mL (≈ 49.6 µM); in data set [2] it was 6 µg/mL (≈ 14.9 µM). For the same molecule, the CC50 at 48 h in data set [3] was found to be 3 µg/mL (≈ 7.44 µM). In addition, the selectivity ratio in data set [4] amounted to 0.1.
Consider `O=[N+]([O-])C1Cc2ccccc2O1` (configuration not stated), for which the MIC90 in data set [1] and in data set [2] was 0.4 µg/mL (≈ 2.42 µM) throughout. Further, the CC50 at 48 h in data set [3] turned out to be 3 µg/mL (≈ 18.2 µM). The selectivity ratio in data set [4] came to 6.
As for `CCCc1cc(=O)oc2c1c(OCCN1CCCC1)cc1oc([N+](=O)[O-])cc12`, the MIC90 in data set [1] and in data set [2] was less than 0.2 µg/mL each time. The CC50 at 48 h in data set [3] is 1 µg/mL (≈ 2.59 µM). In addition, the selectivity ratio in data set [4] was greater than 5.
Turning to `CCCc1cc(=O)oc2c1c(OCCN1CCOCC1)cc1[nH]c([N+](=O)[O-])cc12`, the MIC90 in data set [1] and in data set [2] was greater than 50 µg/mL each time. Also, the CC50 at 48 h in data set [3] stood at 25 µg/mL (≈ 62.3 µM). The selectivity ratio in data set [4] was less than 0.5.
Take `O=C(OCCOc1cc2c(c3oc(=O)c4c(c13)CCCC4)[C@H](O)[C@@H]([N+](=O)[O-])O2)c1cnccn1` (racemic): the MIC90 in data set [1] and in data set [2] was less than 1 µg/mL each time. The CC50 at 48 h in data set [3] was determined as 0.4 µg/mL (≈ 0.852 µM). The selectivity ratio in data set [4] was greater than 0.3.
Consider `CC1(C)C=Cc2c(c3c(CN4CCOCC4)cc(=O)oc3c3cc([N+](=O)[O-])oc23)O1`, for which the MIC90 in data set [1] and in data set [2] was less than 0.2 µg/mL in each case. In data set [3], the CC50 at 48 h amounted to 1 µg/mL (≈ 2.42 µM). In data set [4], the selectivity ratio was greater than 5.
On to `CCCc1cc(=O)oc2c3c(cc(OCCN4CCOCC4)c12)OC(C)([N+](=O)[O-])C3O` (racemic), for which the MIC90 in data set [1] and in data set [2] was 100 µg/mL (≈ 230 µM) in each case. Moreover, the CC50 at 48 h in data set [3] was greater than 100 µg/mL. Moreover, in data set [4], the selectivity ratio was greater than 1.
As to `CCCc1cc(=O)oc2cc(C#CCOc3ccc(F)cc3)c3c(c12)OC(C)(C)C=C3`, the MIC90 in data set [1] and in data set [2] was greater than 21 µg/mL each time. In addition, the CC50 at 48 h in data set [3] is greater than 21 µg/mL.
With `CC1(C)CCc2c3c(c4oc(=O)c5c(c4c2O1)CCC5)[C@H](O)[C@@H]([N+](=O)[O-])O3`, the results for the MIC90 in data set [1] and in data set [2] were 0.2 µg/mL (≈ 0.536 µM) and 0.4 µg/mL (≈ 1.07 µM), respectively. The CC50 at 48 h in data set [3] stood at 25 µg/mL (≈ 67 µM). For the same molecule, the selectivity ratio in data set [4] is 128.
Turning to `CCCc1cc(=O)oc2cc(N3CCN(C(=O)Nc4ccc(C(C)C)cc4)CC3)c3c(c12)OC(C)(C)C=C3`, the MIC90 in data set [1] and in data set [2] was greater than 26 µg/mL throughout. Moreover, in data set [3], the CC50 at 48 h was greater than 26 µg/mL.
As for `CCCc1cc(=O)oc2cc(OCCN3CCOCC3)c3c(c12)OC(C)(C)C=C3`, the results for the MIC90 in data set [1] and in data set [2] were 20 µg/mL (≈ 50.1 µM) and greater than 20 µg/mL, respectively. Besides, the CC50 at 48 h in data set [3] was 20 µg/mL (≈ 50.1 µM).
For `CCCc1cc(=O)oc2cc(N3CCN(C(=O)Nc4ccc(OC)cc4)CC3)c3c(c12)OC(C)(C)C=C3`, the MIC90 in data set [1] and in data set [2] was greater than 25 µg/mL in each case. For the same molecule, the CC50 at 48 h in data set [3] is greater than 25 µg/mL.
As for `CCCc1cc(=O)oc2cc(N3CCN(C(=O)Nc4ccc(OC(F)(F)F)cc4)CC3)c3c(c12)OC(C)(C)C=C3`, the MIC90 in data set [1] and in data set [2] was greater than 28 µg/mL throughout. For the same molecule, the CC50 at 48 h in data set [3] was greater than 28 µg/mL.
With `CCCc1cc(=O)oc2c3c(cc(OCCOC(=O)c4cnccn4)c12)O[C@H]([N+](=O)[O-])[C@H]3O` (racemic), the MIC90 in data set [1] and in data set [2] was less than 1 µg/mL each time. In data set [3], the CC50 at 48 h was less than 1 µg/mL.
Regarding `CCCc1cc(=O)oc2cc(C#Cc3ccccn3)c3c(c12)OC(C)(C)C=C3`, the MIC90 in data set [1] and in data set [2] was greater than 19 µg/mL each time. In data set [3], the CC50 at 48 h was greater than 19 µg/mL.
With `CCCc1cc(=O)oc2c3c(cc(OCCO)c12)O[C@H]([N+](=O)[O-])[C@H]3O` (racemic), the MIC90 in data set [1] and in data set [2] was less than 1 µg/mL throughout. Further, the CC50 at 48 h in data set [3] is less than 1 µg/mL.
Take `CCCc1cc(=O)oc2cc(N3CCN(C(=O)Nc4ccc(F)c(Cl)c4)CC3)c3c(c12)OC(C)(C)C=C3`: the MIC90 in data set [1] and in data set [2] was greater than 26 µg/mL throughout. The CC50 at 48 h in data set [3] is greater than 26 µg/mL.
In the case of `CCCc1cc(=O)oc2cc(N3CCN(C(=O)Nc4ccc(C(F)(F)F)cc4)CC3)c3c(c12)OC(C)(C)C=C3`, the MIC90 in data set [1] and in data set [2] was greater than 27 µg/mL throughout. The CC50 at 48 h in data set [3] was greater than 27 µg/mL.
Consider `CCCCCCCNC(=O)N1CCN(c2cc3oc(=O)cc(CCC)c3c3c2C=CC(C)(C)O3)CC1`, for which the MIC90 in data set [1] and in data set [2] was greater than 25 µg/mL each time. Further, the CC50 at 48 h in data set [3] was greater than 25 µg/mL.
On to `CCCc1cc(=O)oc2c(C(=O)O)c(O)c3c(c12)OC(C)(C)C=C3`, for which the MIC90 in data set [1] and in data set [2] was greater than 17 µg/mL throughout. The CC50 at 48 h in data set [3] was greater than 17 µg/mL.
Regarding `CCCc1cc(=O)oc2cc(C#Cc3ccc(F)cc3)c3c(c12)OC(C)(C)C=C3`, the MIC90 in data set [1] and in data set [2] was greater than 19 µg/mL throughout. For the same molecule, the CC50 at 48 h in data set [3] was greater than 19 µg/mL.
In the case of `CCCc1cc(=O)oc2cc(OC3CCCC3)c3c(c12)OC(C)(C)C=C3`, the MIC90 in data set [1] and in data set [2] was greater than 23 µg/mL each time. Also, the CC50 at 48 h in data set [3] was greater than 23 µg/mL.
Turning to `CCCc1cc(=O)oc2cc(C#CCO)c3c(c12)OC(C)(C)C=C3`, the MIC90 in data set [1] and in data set [2] was greater than 16 µg/mL in each case. Moreover, the CC50 at 48 h in data set [3] was greater than 16 µg/mL.
Turning to `CCCc1cc(=O)oc2c(C(=O)N3CCOCC3)c(O)c3c(c12)OC(C)(C)C=C3`, the MIC90 in data set [1] and in data set [2] was greater than 20 µg/mL in each case. The CC50 at 48 h in data set [3] was greater than 20 µg/mL.
As to `CCCc1cc(=O)oc2cc(N3CCN(C(=O)NCc4ccccc4)CC3)c3c(c12)OC(C)(C)C=C3`, the MIC90 in data set [1] and in data set [2] was greater than 24 µg/mL throughout. Further, the CC50 at 48 h in data set [3] is greater than 24 µg/mL.
`CCCc1cc(=O)oc2cc(N3CCN(C(=O)Nc4ccc(C#N)cc4)CC3)c3c(c12)OC(C)(C)C=C3`: the MIC90 in data set [1] and in data set [2] was greater than 25 µg/mL each time. For the same molecule, the CC50 at 48 h in data set [3] was greater than 25 µg/mL.
With `CCCc1cc(=O)oc2cc(C#Cc3ccc(OC)cc3)c3c(c12)OC(C)(C)C=C3`, the MIC90 in data set [1] and in data set [2] was greater than 20 µg/mL each time. In addition, in data set [3], the CC50 at 48 h is greater than 20 µg/mL.
With `CCCc1cc(=O)oc2cc(N3CCN(C(=O)Nc4ccccc4Oc4ccccc4)CC3)c3c(c12)OC(C)(C)C=C3`, the MIC90 in data set [1] and in data set [2] was greater than 28 µg/mL each time. In addition, the CC50 at 48 h in data set [3] was greater than 28 µg/mL.
`CCCc1cc(=O)oc2cc(OC3CCN(C(=O)NCc4ccccc4)CC3)c3c(c12)OC(C)(C)C=C3`: the MIC90 in data set [1] and in data set [2] was greater than 25 µg/mL in each case. In data set [3], the CC50 at 48 h was greater than 25 µg/mL.
For `CCCc1cc(=O)oc2cc(C#Cc3ccc(C)cc3)c3c(c12)OC(C)(C)C=C3`, the MIC90 in data set [1] and in data set [2] was greater than 19 µg/mL throughout. In addition, the CC50 at 48 h in data set [3] was greater than 19 µg/mL.
Take `CCCc1cc(=O)oc2cc(OC3CCCCC3)c3c(c12)OC(C)(C)C=C3`: the MIC90 in data set [1] and in data set [2] was greater than 18 µg/mL throughout. Further, the CC50 at 48 h in data set [3] was greater than 18 µg/mL.
For the molecule `CCCc1cc(=O)oc2c3c(cc(OCCN4CCOCC4)c12)O[C@H]([N+](=O)[O-])[C@H]3C` (racemic), the MIC90 in data set [1] and in data set [2] was greater than 21 µg/mL throughout. Further, the CC50 at 48 h in data set [3] is greater than 21 µg/mL.
For `CCCc1cc(=O)oc2cc(OC(C)C)c3c(c12)OC(C)(C)C=C3`, the MIC90 in data set [1] and in data set [2] was greater than 16 µg/mL in each case. Moreover, the CC50 at 48 h in data set [3] is greater than 16 µg/mL.

Broadly, the MIC90 is the lowest concentration that inhibits either 90% of growth or 90% of the strains tested, depending on the study.
